Reference: ChEMBL document CHEMBL1154182 (J Med Chem, 2009)
Numbered stars: 1 amine (or outer) side, 2 acyl side, 3 side chain; on linkers, the order of the positions; unused ones are H or OH. Bridge positions count the residues as written; N and C are the ends. Square brackets hold non-standard residues; d marks the D form. Peptide text beside a SMILES is read from it. 1Nal = N[C@@H](Cc1cccc2ccccc12)C(=O)O; 2Nal = N[C@@H](Cc1ccc2ccccc2c1)C(=O)O; CH2 = C([*:1])[*:2]

Assays:
[1] = target: Delta-type opioid receptor (Rattus norvegicus) (UniProt P33533); conditions: C6, 1 uM
[2] = target: T1, Delta-type opioid receptor (Rattus norvegicus, UniProt P33533); assay: Displacement of [3H]diprenorphine from rat delta opioid receptor expressed in rat C6 cells after 1 hr by liquid scintillation counting; type: cell-based
Method in brief: (§1)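 Membranes from C6 glioma cells stably expressing rat MOR or DOR, or CHO cells expressing human KOR (10-20 μg protein), incubated with 0.2 nM [3H]diprenorphine and increasing peptide concentrations in 50 mM Tris-HCl pH 7.4 for 1 h at 25 °C. Filtered and counted by scintillation. Nonspecific binding defined with 10 μM naloxone.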

[3] = target: Delta-type opioid receptor (Rattus norvegicus) (UniProt P33533); assay: Agonist activity at rat delta opioid receptor expressed in rat C6 cells assessed as stimulation of [35S]GTPgammaS binding at 10 uM after 1 hr by liquid scintillation counting relative to SNC80; type: functional, cell-based
Method in brief: (§2)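 Membranes (20-30 μg protein) from C6-MOR, C6-DOR or CHO-KOR cells incubated 1 h at 25 °C in 50 mM Tris-HCl pH 7.4, 100 mM NaCl, 5 mM MgCl2 with 0.1 nM [35S]GTPγS, 100 μM GDP and peptide at 0.001-10000 nM or 10 μM. Filtered and counted.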

[4] = target: Mu-type opioid receptor (Rattus norvegicus) (UniProt P33535); assay: Agonist activity at rat mu opioid receptor expressed in rat C6 cells assessed as stimulation of [35S]GTPgammaS binding at 10 uM after 1 hr by liquid scintillation counting relative to DAMGO; type: functional, cell-based
Method in brief: as §2

Mu-type opioid receptor [5] = target: T2, Mu-type opioid receptor (Rattus norvegicus, UniProt P33535); assay: Displacement of [3H]diprenorphine from rat mu opioid receptor expressed in rat C6 cells after 1 hr by liquid scintillation counting; type: cell-based
Method in brief: as §1

[6] = target: T3, Kappa-type opioid receptor (Homo sapiens, UniProt P41145); assay: Displacement of [3H]diprenorphine from human kappa opioid receptor expressed in CHO cells after 1 hr by liquid scintillation counting; type: cell-based
Method in brief: as §1

[7] = target: T3, Kappa-type opioid receptor; assay: Agonist activity at human kappa opioid receptor expressed in CHO cells assessed as stimulation of [35S]GTPgammaS binding at 10 uM after 1 hr by liquid scintillation counting relative to U69593; type: functional, cell-based
Method in brief: as §2

[8] = target: T3, Kappa-type opioid receptor; assay: Agonist activity at human kappa opioid receptor expressed in CHO cells assessed as stimulation of [35S]GTPgammaS binding after 1 hr by liquid scintillation counting; type: functional, cell-based
Method in brief: as §2

Mu-type opioid receptor [9] = target: T2, Mu-type opioid receptor; assay: Agonist activity at rat mu opioid receptor expressed in rat C6 cells assessed as stimulation of [35S]GTPgammaS binding after 1 hr by liquid scintillation counting; type: functional, cell-based
Method in brief: as §2

[10] = target: T1, Delta-type opioid receptor; assay: Agonist activity at rat delta opioid receptor expressed in rat C6 cells assessed as inhibition of forskolin-stimulated cAMP production after 30 mins by radioimmunoassay
[11] = target: Delta-type opioid receptor (Rattus norvegicus) (UniProt P33533); conditions: C6, 1 uM; remark: listed apart in the source
[12] = target: T1, Delta-type opioid receptor; assay: Binding affinity to rat delta opioid receptor expressed in rat C6 cells; type: cell-based
Method in brief: as §1

[13] = target: Delta-type opioid receptor (Rattus norvegicus) (UniProt P33533); assay: Ratio of compound Ki to 5R,8S,11S,14S)-14-((S)-2-amino-3-(4-hydroxyphenyl)propanamido)-8,11-dibenzyl-7,10,13-trioxo-1,3-dithia-6,9,12-triazacyclopentadecane-5-carboxamide Ki for rat delta opioid receptor expressed in rat C6 cells; type: cell-based
[14] = target: T3, Kappa-type opioid receptor; assay: Ratio of compound Ki to 5R,8S,11S,14S)-14-((S)-2-amino-3-(4-hydroxyphenyl)propanamido)-8,11-dibenzyl-7,10,13-trioxo-1,3-dithia-6,9,12-triazacyclopentadecane-5-carboxamide Ki for human kappa opioid receptor expressed in CHO cells; type: cell-based

Mu-type opioid receptor (Rattus norvegicus), sequence (P33535 whole entry): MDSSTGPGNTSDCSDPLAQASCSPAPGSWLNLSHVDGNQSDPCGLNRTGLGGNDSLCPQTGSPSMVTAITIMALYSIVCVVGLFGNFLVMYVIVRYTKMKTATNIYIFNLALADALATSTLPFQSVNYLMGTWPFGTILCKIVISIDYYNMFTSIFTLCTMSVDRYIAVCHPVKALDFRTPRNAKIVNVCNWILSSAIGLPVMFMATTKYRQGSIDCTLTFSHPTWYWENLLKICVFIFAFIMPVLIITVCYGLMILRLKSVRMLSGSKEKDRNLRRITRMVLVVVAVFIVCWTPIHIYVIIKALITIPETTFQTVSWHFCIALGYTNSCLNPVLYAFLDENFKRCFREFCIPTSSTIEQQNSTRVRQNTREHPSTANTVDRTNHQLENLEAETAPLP
T2 sequence (P33535 whole entry): as above
Delta-type opioid receptor (Rattus norvegicus), sequence (P33533 whole entry): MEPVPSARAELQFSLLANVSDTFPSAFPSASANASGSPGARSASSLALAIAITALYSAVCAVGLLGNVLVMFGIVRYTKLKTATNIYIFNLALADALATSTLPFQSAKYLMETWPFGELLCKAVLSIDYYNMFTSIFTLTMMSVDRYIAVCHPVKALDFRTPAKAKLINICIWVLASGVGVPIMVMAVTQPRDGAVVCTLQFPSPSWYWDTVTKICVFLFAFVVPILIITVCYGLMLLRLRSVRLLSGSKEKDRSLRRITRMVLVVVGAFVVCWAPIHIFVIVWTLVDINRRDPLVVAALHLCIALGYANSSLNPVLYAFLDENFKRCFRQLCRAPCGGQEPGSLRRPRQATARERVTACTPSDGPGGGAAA
T1 sequence (P33533 whole entry): as above
T3 sequence (P41145 whole entry): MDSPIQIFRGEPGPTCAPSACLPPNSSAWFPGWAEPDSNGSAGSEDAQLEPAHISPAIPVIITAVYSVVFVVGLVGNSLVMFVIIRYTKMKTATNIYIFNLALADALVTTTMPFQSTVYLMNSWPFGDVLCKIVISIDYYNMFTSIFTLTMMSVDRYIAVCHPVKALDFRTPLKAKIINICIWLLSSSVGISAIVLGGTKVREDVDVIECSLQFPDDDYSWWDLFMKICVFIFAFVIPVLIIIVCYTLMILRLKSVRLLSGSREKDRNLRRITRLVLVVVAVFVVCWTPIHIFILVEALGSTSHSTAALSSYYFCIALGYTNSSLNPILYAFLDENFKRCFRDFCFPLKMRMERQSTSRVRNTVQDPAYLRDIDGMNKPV

Row | SMILES | inhibition [1] [%] | Ki [2] [nM] | Efficacy [3] [%] | Efficacy [4] [%] | Ki (Mu-type opioid receptor [5]) [nM] | Ki [6] [nM] | Efficacy [7] [%] | EC50 [8] [nM] | EC50 (Mu-type opioid receptor [9]) [nM] | EC50 [10] [nM] | inhibition [11] [%] | Ki [12] [nM] | Ratio Ki [13] | Ratio Ki [14]
1 | C=CCN1C[C@H](C)N([C@H](c2ccc(C(=O)N(CC)CC)cc2)c2cccc(OC)c2)C[C@H]1C | 67 |  |  |  |  |  |  |  |  |  |  |  |  | 
2 | NC(=O)[C@@H]1CSSC[C@@H](NC(=O)[C@@H](N)Cc2ccc(O)cc2)C(=O)N[C@@H](Cc2ccccc2)C(=O)N[C@@H](Cc2cccc3ccccc23)C(=O)N1 (H-Y[dC]F[1Nal]C-NH2; disulfide 2-5) |  | 7.1 | 15 | 88 | 2.5 | 11 | 100 |  |  |  |  |  |  | 
3 | NC(=O)[C@@H]1CSCSC[C@@H](NC(=O)[C@@H](N)Cc2ccc(O)cc2)C(=O)N[C@@H](Cc2ccccc2)C(=O)N[C@@H](Cc2cccc3ccccc23)C(=O)N1 (H-Y[dC]F[1Nal]C-NH2; linker 2-5 via CH2) |  | 5.2 | 22 | 100 | 0.61 | 6 | 87 |  |  |  |  |  |  | 
4 | NC(=O)[C@@H]1CSSC[C@@H](NC(=O)[C@@H](N)Cc2ccc(O)cc2)C(=O)N[C@@H](Cc2ccccc2)C(=O)N[C@@H](Cc2ccc3ccccc3c2)C(=O)N1 (H-Y[dC]F[2Nal]C-NH2; disulfide 2-5) |  | 11 | 2 | 90 | 1.2 | 5.9 | 49 |  |  |  |  |  |  | 
5 | NC(=O)[C@@H]1CSCSC[C@@H](NC(=O)[C@@H](N)Cc2ccc(O)cc2)C(=O)N[C@@H](Cc2ccccc2)C(=O)N[C@@H](Cc2ccc3ccccc3c2)C(=O)N1 (H-Y[dC]F[2Nal]C-NH2; linker 2-5 via CH2) | 37 | 0.48 | 7 | 99 | 0.47 | 1.3 | 89 | 12 | 1.2 | 36 | 55 | 2.1 |  | 
6 | NC(=O)[C@@H]1CSSC[C@@H](NC(=O)[C@@H](N)Cc2ccc(O)cc2)C(=O)N[C@@H](Cc2cccc3ccccc23)C(=O)N[C@@H](Cc2ccccc2)C(=O)N1 (H-Y[dC][1Nal]FC-NH2; disulfide 2-5) |  | 34 | 0 | 33 | 0.08 | 21 | 59 |  |  |  |  |  | > 10 | 
7 | NC(=O)[C@@H]1CSCSC[C@@H](NC(=O)[C@@H](N)Cc2ccc(O)cc2)C(=O)N[C@@H](Cc2cccc3ccccc23)C(=O)N[C@@H](Cc2ccccc2)C(=O)N1 (H-Y[dC][1Nal]FC-NH2; linker 2-5 via CH2) |  | 34 | 23 | 91 | 0.33 | 5.8 | 77 |  |  |  |  |  | > 10 | 
8 | NC(=O)[C@@H]1CSSC[C@@H](NC(=O)[C@@H](N)Cc2ccc(O)cc2)C(=O)N[C@@H](Cc2ccc3ccccc3c2)C(=O)N[C@@H](Cc2ccccc2)C(=O)N1 (H-Y[dC][2Nal]FC-NH2; disulfide 2-5) |  | 55 | 0.7 | 34 | 0.72 | 145 | 7.5 |  |  |  |  |  | > 10 | > 10
9 | NC(=O)[C@@H]1CSCSC[C@@H](NC(=O)[C@@H](N)Cc2ccc(O)cc2)C(=O)N[C@@H](Cc2ccc3ccccc3c2)C(=O)N[C@@H](Cc2ccccc2)C(=O)N1 (H-Y[dC][2Nal]FC-NH2; linker 2-5 via CH2) |  | 15 | 23 | 34 | 0.47 | 69 | 35 |  |  |  |  |  | > 10 | > 10
